Measured values taken from ChEMBL document CHEMBL1152380, “The synthesis and biological evaluation of a novel series of C7 non-basic substituted fluoroquinolones as antibacterial agents” (2009).
In brackets after ≈: the same amount, converted by molar mass.

How the values were obtained:
Type in all cases: functional
[1] = tested on: Staphylococcus epidermidis; assay: Antibacterial activity against Staphylococcus epidermidis ATCC 12228 by microbroth dilution technique
In short: (§1)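 MIC, taken as the lowest drug concentration that prevents visible growth, determined by broth microdilution following the National Committee for Clinical and Laboratory Standards method. Strains were reference strains from the American Type Culture Collection or clinical isolates from the hospital culture collection.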

Escherichia coli = assay: Antibacterial activity against Escherichia coli ATCC 25922 by microbroth dilution technique; in short: as §1
Streptococcus pneumoniae [2] = assay: Antibacterial activity against Streptococcus pneumoniae ATCC 49619 by microbroth dilution technique
In short: (§2)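 Broth microdilution run to the National Committee for Clinical and Laboratory Standards method. MIC is taken as the lowest drug concentration that prevents visible bacterial growth. Strains were clinical isolates from a hospital culture collection or ATCC reference strains.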

Enterococcus faecalis = assay: Antibacterial activity against Enterococcus faecalis ATCC 29212 by microbroth dilution technique; in short: as §1
Streptococcus pneumoniae [3] = assay: Antibacterial activity against multidrug-resistant Streptococcus pneumoniae clinical isolates by microbroth dilution technique
Pseudomonas aeruginosa [4] = assay: Antibacterial activity against multidrug-resistant Pseudomonas aeruginosa clinical isolates by microbroth dilution technique
Pseudomonas aeruginosa [5] = assay: Antibacterial activity against Pseudomonas aeruginosa ATCC 27853 by microbroth dilution technique; in short: as §2
Staphylococcus aureus [6] = assay: Antibacterial activity against multidrug-resistant Staphylococcus aureus clinical isolates by microbroth dilution technique
Staphylococcus aureus [7] = assay: Antibacterial activity against Staphylococcus aureus ATCC 25923 by microbroth dilution technique; in short: as §1
[8] = Staphylococcus epidermidis, ATCC 12228, read-out: MIC
[9] = Escherichia coli, ATCC 25922, read-out: MIC
[10] = Streptococcus pneumoniae, ATCC 49619, read-out: MIC
[11] = Enterococcus faecalis, ATCC 29212, read-out: MIC
[12] = Streptococcus pneumoniae, read-out: MIC
[13] = Pseudomonas aeruginosa, read-out: MIC
[14] = Pseudomonas aeruginosa, ATCC 27853, read-out: MIC
[15] = Staphylococcus aureus, ATCC 25923, read-out: MIC

SMILES	MIC [1, 8]	MIC (Escherichia coli; [9])	MIC (Streptococcus pneumoniae [2]; [10])	MIC (Enterococcus faecalis; [11])	MIC (Streptococcus pneumoniae [3]; [12])	MIC (Pseudomonas aeruginosa [4]; [13])	MIC (Pseudomonas aeruginosa [5]; [14])	MIC (Staphylococcus aureus [6])	MIC (Staphylococcus aureus [7]; [15])	MIC [1]	MIC (Escherichia coli)	MIC (Streptococcus pneumoniae [2])	MIC (Enterococcus faecalis)	MIC (Streptococcus pneumoniae [3])	MIC (Pseudomonas aeruginosa [5])	MIC (Staphylococcus aureus [7])	MIC (Pseudomonas aeruginosa [4])
COC(=O)[C@@H]1C[C@@H](n2cc(CO)nn2)CN1c1nc2c(cc1F)c(=O)c(C(=O)O)cn2C1CC1	8 µg/mL (≈ 16.9 µM)	4 µg/mL (≈ 8.47 µM)	1 µg/mL (≈ 2.12 µM)	0.5 µg/mL (≈ 1.06 µM)	1 µg/mL (≈ 2.12 µM)	> 32 µg/mL	32 µg/mL (≈ 67.7 µM)	> 32 µg/mL	4 µg/mL (≈ 8.47 µM)	–	–	–	–	–	–	–	–
O=C(O)c1cn(C2CC2)c2nc(N3CC4CC3CS4)c(F)cc2c1=O (stereo not given)	0.125 µg/mL (≈ 0.346 µM)	0.125 µg/mL (≈ 0.346 µM)	0.031 µg/mL (≈ 0.0858 µM)	0.125 µg/mL (≈ 0.346 µM)	0.031 µg/mL (≈ 0.0858 µM)	32 µg/mL (≈ 88.5 µM)	2 µg/mL (≈ 5.53 µM)	> 32 µg/mL	0.016 µg/mL (≈ 0.0443 µM)	–	–	–	–	–	–	–	–
COC(=O)[C@@H]1C[C@@H](O)CN1c1nc2c(cc1F)c(=O)c(C(=O)O)cn2C1CC1	16 µg/mL (≈ 40.9 µM)	8 µg/mL (≈ 20.4 µM)	0.5 µg/mL (≈ 1.28 µM)	1 µg/mL (≈ 2.56 µM)	0.5 µg/mL (≈ 1.28 µM)	32 µg/mL (≈ 81.8 µM)	32 µg/mL (≈ 81.8 µM)	> 32 µg/mL	2 µg/mL (≈ 5.11 µM)	–	–	–	–	–	–	–	–
O=C(O)c1cn(C2CC2)c2nc(N3CC4CC3CS4(=O)=O)c(F)cc2c1=O (stereo not given)	0.5 µg/mL (≈ 1.27 µM)	0.125 µg/mL (≈ 0.318 µM)	0.063 µg/mL (≈ 0.16 µM)	0.063 µg/mL (≈ 0.16 µM)	0.031 µg/mL (≈ 0.0788 µM)	32 µg/mL (≈ 81.3 µM)	8 µg/mL (≈ 20.3 µM)	> 32 µg/mL	0.016 µg/mL (≈ 0.0407 µM)	–	–	–	–	–	–	–	–
CN[C@H](CC(C)C)C(=O)N[C@H]1C(=O)N[C@@H](CC(N)=O)C(=O)N[C@H]2C(=O)N[C@H]3C(=O)N[C@H](C(=O)N[C@H](C(=O)O)c4cc(O)cc(O)c4-c4cc3ccc4O)[C@H](O)c3ccc(c(Cl)c3)Oc3cc2cc(c3O[C@@H]2O[C@H](CO)[C@@H](O)[C@H](O)[C@H]2O[C@H]2C[C@](C)(N)[C@H](O)[C@H](C)O2)Oc2ccc(cc2Cl)[C@H]1O [VANCOMYCIN]	–	–	1 µg/mL (≈ 0.69 µM)	0.5 µg/mL (≈ 0.345 µM)	2 µg/mL (≈ 1.38 µM)	–	–	–	–	–	–	–	–	–	–	–	–
O=C(O)c1cn(C2CC2)c2nc(N3C[C@H](O)C[C@H]3CO)c(F)cc2c1=O	> 32 µg/mL	32 µg/mL (≈ 88.1 µM)	8 µg/mL (≈ 22 µM)	4 µg/mL (≈ 11 µM)	8 µg/mL (≈ 22 µM)	32 µg/mL (≈ 88.1 µM)	32 µg/mL (≈ 88.1 µM)	> 32 µg/mL	16 µg/mL (≈ 44 µM)	–	–	–	–	–	–	–	–
O=C(O)c1cn(C2CC2)c2nc(N3CC4CC3C[S+]4[O-])c(F)cc2c1=O (stereo in doubt; 6.26)	–	–	–	–	–	32 µg/mL (≈ 84.8 µM)	–	–	–	1 µg/mL (≈ 2.65 µM)	0.5 µg/mL (≈ 1.32 µM)	0.125 µg/mL (≈ 0.331 µM)	0.25 µg/mL (≈ 0.662 µM)	0.125 µg/mL (≈ 0.331 µM)	16 µg/mL (≈ 42.4 µM)	1 µg/mL (≈ 2.65 µM)	–
O=C(O)c1cn(C2CC2)c2cc(N3CCNCC3)c(F)cc2c1=O [CIPROFLOXACIN]	0.5 µg/mL (≈ 1.51 µM)	–	–	0.5 µg/mL (≈ 1.51 µM)	–	–	–	–	–	–	–	–	–	–	–	–	–
O=C(O)c1cn(C2CC2)c2nc(N3CCC[C@H]3CO)c(F)cc2c1=O	8 µg/mL (≈ 23 µM)	2 µg/mL (≈ 5.76 µM)	0.5 µg/mL (≈ 1.44 µM)	0.5 µg/mL (≈ 1.44 µM)	0.5 µg/mL (≈ 1.44 µM)	32 µg/mL (≈ 92.1 µM)	32 µg/mL (≈ 92.1 µM)	> 32 µg/mL	0.5 µg/mL (≈ 1.44 µM)	–	–	–	–	–	–	–	–
O=C(O)c1cn(C2CC2)c2nc(N3CCC[C@H]3Cn3cc(-c4ccccc4)nn3)c(F)cc2c1=O	> 32 µg/mL	> 32 µg/mL	–	4 µg/mL (≈ 8.43 µM)	–	–	> 32 µg/mL	–	1 µg/mL (≈ 2.11 µM)	–	–	–	–	–	–	–	–
O=C(O)c1cn(C2CC2)c2nc(N3CCC[C@H]3Cn3cc(CO)nn3)c(F)cc2c1=O	32 µg/mL (≈ 74.7 µM)	32 µg/mL (≈ 74.7 µM)	8 µg/mL (≈ 18.7 µM)	4 µg/mL (≈ 9.34 µM)	4 µg/mL (≈ 9.34 µM)	32 µg/mL (≈ 74.7 µM)	32 µg/mL (≈ 74.7 µM)	> 32 µg/mL	32 µg/mL (≈ 74.7 µM)	–	–	–	–	–	–	–	–
C[C@@H](O)[C@@H]1C[C@@H](O)CN1c1nc2c(cc1F)c(=O)c(C(=O)O)cn2C1CC1	> 32 µg/mL	16 µg/mL (≈ 42.4 µM)	2 µg/mL (≈ 5.3 µM)	2 µg/mL (≈ 5.3 µM)	8 µg/mL (≈ 21.2 µM)	32 µg/mL (≈ 84.8 µM)	32 µg/mL (≈ 84.8 µM)	> 32 µg/mL	32 µg/mL (≈ 84.8 µM)	–	–	–	–	–	–	–	–
COC(=O)[C@@H]1C[C@@H](n2cc(Cc3ccccc3)nn2)CN1c1nc2c(cc1F)c(=O)c(C(=O)O)cn2C1CC1	> 32 µg/mL	32 µg/mL (≈ 60.1 µM)	4 µg/mL (≈ 7.51 µM)	16 µg/mL (≈ 30 µM)	8 µg/mL (≈ 15 µM)	32 µg/mL (≈ 60.1 µM)	32 µg/mL (≈ 60.1 µM)	> 32 µg/mL	> 32 µg/mL	–	–	–	–	–	–	–	–
C[C@H](O)[C@@H]1C[C@@H](O)CN1c1nc2c(cc1F)c(=O)c(C(=O)O)cn2C1CC1	32 µg/mL (≈ 84.8 µM)	8 µg/mL (≈ 21.2 µM)	1 µg/mL (≈ 2.65 µM)	4 µg/mL (≈ 10.6 µM)	2 µg/mL (≈ 5.3 µM)	32 µg/mL (≈ 84.8 µM)	32 µg/mL (≈ 84.8 µM)	> 32 µg/mL	16 µg/mL (≈ 42.4 µM)	–	–	–	–	–	–	–	–
CC(C)(C)OC(=O)N1CC2CC1CN2c1nc2c(cc1F)c(=O)c(C(=O)O)cn2C1CC1 (stereo not given)	4 µg/mL (≈ 9 µM)	4 µg/mL (≈ 9 µM)	2 µg/mL (≈ 4.5 µM)	0.5 µg/mL (≈ 1.12 µM)	0.5 µg/mL (≈ 1.12 µM)	32 µg/mL (≈ 72 µM)	32 µg/mL (≈ 72 µM)	> 32 µg/mL	0.25 µg/mL (≈ 0.562 µM)	–	–	–	–	–	–	–	–
O=C(O)c1cn(C2CC2)c2nc(N3C[C@@H](O)[C@H](O)C3)c(F)cc2c1=O	> 32 µg/mL	4 µg/mL (≈ 11.5 µM)	2 µg/mL (≈ 5.73 µM)	2 µg/mL (≈ 5.73 µM)	2 µg/mL (≈ 5.73 µM)	32 µg/mL (≈ 91.6 µM)	32 µg/mL (≈ 91.6 µM)	> 32 µg/mL	4 µg/mL (≈ 11.5 µM)	–	–	–	–	–	–	–	–
O=C(O)c1cn(C2CC2)c2nc(N3CC4CC3C[S+]4[O-])c(F)cc2c1=O (stereo in doubt; 6.28)	–	1 µg/mL (≈ 2.65 µM)	–	–	0.25 µg/mL (≈ 0.662 µM)	–	32 µg/mL (≈ 84.8 µM)	> 32 µg/mL	–	4 µg/mL (≈ 10.6 µM)	–	0.5 µg/mL (≈ 1.32 µM)	1 µg/mL (≈ 2.65 µM)	–	–	4 µg/mL (≈ 10.6 µM)	32 µg/mL (≈ 84.8 µM)
